AI-2 QS modul: modulators of Vibrio harveyi AI-2 quorum sensing system; Vibrio harveyi JMH597 AI-2 luminescence/OD600 ratio, 9 h; active compounds read low; strain lacks LuxN and CqsS sensors; 0 = neutral-control median; activity change, % at 7.5 µM; 0.4% of 300,000 active; AID 2094; in the data active = activity change below about -75%, passing the limit was not always enough; inconclusive = no clear call, values can overlap the other calls;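 note: luminescence divided by OD600 gain over 9 h not by final OD600 alone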
RanGTP-Impb inh: inhibitors of RanGTP-importin-beta interaction, primary screen, biochemical, FRET, CFP-Ran, YFP-importin-beta, homogeneous | cell-free CFP-Ran/YFP-importin-beta FRET ratio | inhibition, % (concentration not given with the values) | 1.1% of 300,000 active | AID 2216;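 active = more than half of the replicate wells show a fall in the fluorescence ratio signal beyond about 16%, limit read from the data, passing the limit was not always enough; inconclusive = exactly half of the replicate wells pass the set limit; inactive = fewer than half of replicates pass the limit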
proKLK7 act: proKLK7 (human) activation, primary screen; P49862; activation, % at 7 µM; 0.9% of 370,000 active; purified proKLK7, EDANS-DABCYL substrate fluorescence; 100% is mature enzyme control, 0% vehicle;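 active = activation above the mean of all tested compounds plus 3 SD, computed per campaign excluding outliers beyond control limits, cut at about 13% in these data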
Target sequence (P49862 whole entry, looked up): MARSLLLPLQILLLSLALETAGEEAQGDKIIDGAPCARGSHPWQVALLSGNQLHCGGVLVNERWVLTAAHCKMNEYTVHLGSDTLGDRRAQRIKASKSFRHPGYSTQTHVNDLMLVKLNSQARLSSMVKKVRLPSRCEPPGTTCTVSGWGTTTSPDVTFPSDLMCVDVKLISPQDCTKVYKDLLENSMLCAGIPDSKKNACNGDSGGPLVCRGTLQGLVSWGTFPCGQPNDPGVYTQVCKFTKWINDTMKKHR
Runt-CBFb FRET: blocks binding of human RUNX1 Runt domain to CBFb. Q01196+Q13951. Cerulean-Runt/Venus-CBFb FRET ratio 530/480, 1 h. inhibition, % at 20 µM. 0.46% of 220,000 active. AID 1496;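 active = inhibition over about 50% at 20 µM in the single-dose screen, limit read from the data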
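test system = Cerulean-tagged RUNX1 Runt domain (FRET donor) fusion protein | reagent = Venus-CBFb binding partner, 100 nM | incubation = protein complex preformed 1 h, compound exposure 1 h, room temperature, dark | detection = FRET fluorescence | read-out basis = loss of energy transfer signal | controls = 5 µM unlabeled CBFb as full-inhibition high control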
Runt-SMMHC FRET: inhibitors of human RUNX1 Runt domain binding to CBFb-SMMHC; inhibition, % at 20 µM; 0.74% of 220,000 active; Q01196+Q13951; AID 1434; Cerulean-Runt/Venus-CBFb-SMMHC FRET ratio 530/480, 1 h;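 active = mean inhibition across duplicate retests at 20 µM reaching about 50%, limit read from the data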;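 note: inhibitors lower the FRET ratio by blocking Runt binding to CBFb-SMMHC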
Wee1 stabilizer: human Wee1 degradation inhibition, primary screen; P30291; 1.2% of 220,000 active; reporter increase, % at 5 µM; HeLa Luc-Wee1K328M stability, luciferase luminescence; 100% = proteasome inhibitor MG132 effect;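 active = activation above the mean of all tested compounds plus 3 SD, set per screening run, cut at about 8.8% in these data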;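 note: cells exposed to compound for 20 h before luminescence read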
proKLK7 act conf: confirmation of human kallikrein-7 zymogen activators | shares compounds with proKLK7 act | purified proKLK7, EDANS-DABCYL substrate fluorescence; scaled: vehicle 0, mature enzyme 100 | activation, % at 7 µM | 68% of 3,200 active | AID 686949;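 active = activation, as change over the incubation, above the mean of all tested compounds plus 3 SD, cut at about 13% in these data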
EDANS-DABCYL int: fluorescence interference counter-screen for KLK7 activators | EDANS-DABCYL substrate fluorescence interference, no enzyme, 4 h; solvent 0%, active enzyme control 100% | shares compounds with proKLK7 act | 80% of 3,200 active | activation, % at 7 µM;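 active = activation above the all-compound mean plus 3 SD, ignoring values outside control-based bounds, cut at about 4.8% in these data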;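 note: value is the 4 h activation minus the activation read at time zero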
Hits are given with their value; n = inactive; u = inconclusive; x = no result shown. Hits are enriched below; roughly 2.9% of the tested compounds scored in any of these assays.

SMILES	AI-2 QS modul	RanGTP-Impb inh	proKLK7 act	Runt-CBFb FRET	Runt-SMMHC FRET	Wee1 stabilizer	proKLK7 act conf	EDANS-DABCYL int
COCCCNc1nc2nonc2nc1N1CCN(C2CCCC2)CC1	n	n	n	n	n	n	x	x
Cc1ccc2cc3c(NC(=O)C(C)C)nn(C)c3nc2c1	n	n	15	n	n	n	n	n
CC(c1ccccc1)C1CC(=O)N(Cc2ccco2)C1=O (configuration not stated)	n	n	118.7	n	n	n	n	n
Cc1nn2c(c1-c1ccccc1)NC1=C(C(=O)CCC1)C2c1ccccc1 (configuration not stated)	n	n	30	n	n	n	63	74
C=CCN1C(=O)[C@@H](CC(=O)NCc2cccc3ccccc23)[C@]2(C(=O)OCC)CCCCC/C=C/12	x	x	n	x	x	x	x	x
CCCCN(CC)CCCNC(=O)c1cc2c(=O)[nH]c3ccccc3c2s1	n	n	15	x	x	x	n	6.2
O=C(/C=C/c1cccc([N+](=O)[O-])c1)OCC(=O)N1CCCCC1	x	x	n	x	x	x	x	x
COc1ccc(C(=O)/C=C/Nc2ccc(S(=O)(=O)Nc3ncccn3)cc2)cc1	n	u	x	n	n	n	x	x
COc1cccc(NC(=S)N(Cc2cccc(Br)c2)CC2CCC(C(=O)O)CC2)c1 (configuration not stated)	n	n	n	n	n	n	x	x
Cc1cc2c3c(ccc(C)c3n1)N=CN2c1ccccc1	n	92	62	65	60	n	n	4.8
COc1ccc(C(=O)Nc2ccnn2C2CCN(C(=O)c3cnsn3)CC2)cc1	n	n	n	x	x	x	x	x
Cc1cc(=O)oc2c3c(cc(OCC(=O)NC(Cc4ccc(Cl)cc4)C(=O)O)c12)OC(C)(C)CC3 (configuration not stated)	n	n	13	x	x	x	n	n
COC(=O)[C@]12C[C@H](CC(=O)NCc3cccs3)C(=O)N(Cc3ccc(Cl)cc3Cl)C1=C[C@H](C(C)C)O[C@@H]2C1CC1	x	x	n	x	x	x	x	x
CC(=O)Nc1cccc(C(=O)Oc2cccc(C)c2)c1O	n	n	40	n	n	n	48	51
CCOC(=O)C1=C2SCC(=O)N2C(N)=C(C#N)C1	n	n	n	n	n	n	x	x
CCN(CC)CCNC(=O)c1ccc(NC(=O)c2cc(-c3ccco3)nc3ccccc23)cc1	n	n	31	x	x	x	n	n
c1cnc2nc(CSc3ncn[nH]3)cn2c1	n	x	48	n	n	n	n	11
COc1cc(C(=O)NCc2nnc(SCC(=O)Nc3nccs3)o2)cc(OC)c1OC	n	n	n	n	n	n	x	x
COc1ccc2c(c1)CCc1cc(C(=O)O)sc1-2	n	n	56	n	n	n	59	67
CCC[C@@H](NS(=O)(=O)c1ccc(C)cc1)C(=O)Oc1ccc2c3c(c(=O)oc2c1)CCC3	n	n	42	n	n	n	631	536
COCCN1C=C(C(=O)OC)C(c2cc3c(cc2Br)OCO3)C(C(=O)OC)=C1	n	u	x	n	n	n	x	x
CC1CCN(CC2C(=O)O[C@@H]3C[C@@]4(C)CCC[C@H](C)C4=C[C@H]23)CC(C)(C)C1 (some centres not stated)	n	n	n	x	x	x	x	x
Cc1cccc(-n2c(O)c(C=Nc3ccccc3O)c3ccccc3c2=O)n1	n	30	18	n	n	n	n	9.4
CCOP(=O)(OCC)/C(C#N)=C/c1cc(OC)ccc1OC	n	n	42	n	n	n	39	39
Nc1nc2ccc(Cl)cc2cc1C(=O)NC1CC1	x	x	16	x	x	x	n	8.8
SMILES	AI-2 QS modul	RanGTP-Impb inh	proKLK7 act	Runt-CBFb FRET	Runt-SMMHC FRET	Wee1 stabilizer	proKLK7 act conf	EDANS-DABCYL int
CC1=NNC(=O)C1CCC(=O)N/N=C/c1ccc(Cl)cc1Cl (configuration not stated)	n	n	n	n	n	n	x	x
CC1(C)CC(=O)C(C(C2=C(O)CC(C)(C)CC2=O)c2ccc(O)c([N+](=O)[O-])c2)=C(O)C1	n	n	n	x	x	n	x	x
Cc1cccn2c(=O)c3cc(C(=O)N(C)C)n(C)c3nc12	n	n	26	n	n	n	27	29
COc1ccccc1N/N=C/c1c(CO)cnc(C)c1O	n	n	21	n	n	n	34	39
CCOC(=O)C1(C)CCCCCN1C(=O)c1ccco1 (configuration not stated)	x	x	n	x	x	x	x	x
N=c1c(C(=O)NCC2CCCO2)cc2c(=O)n3ccccc3nc2n1Cc1ccccc1 (configuration not stated)	n	180	118	x	x	x	24	23
Cc1ccc(CNC(=O)COc2ccc(C)nc2[N+](=O)[O-])cc1	n	n	n	n	n	n	x	x
Nc1ncc(-c2ccc(F)cc2)nc1N1CCN(CCO)CC1	x	x	24	x	x	x	n	11
O=C(CS(=O)(=O)Cc1ccccc1)Nc1ncccn1	n	n	n	n	n	n	x	x
CN1C(=O)C2C(c3ccc(N(C)C)cc3)=NN(Cc3ccccc3)C2C1=O (configuration not stated)	n	n	24	n	n	n	24	32
CC(=O)Oc1ccc(C(=O)Nc2cccc(NC(=O)c3ccco3)c2)cc1	n	n	n	x	x	x	x	x
CCC1Cc2c(nc(N)c3c(N)nc(N4CCOCC4)c(C#N)c23)O1 (configuration not stated)	n	n	19	n	n	n	n	n
O=C(NCCN1CCOCC1)c1cc(-c2ccccc2)nc2ccccc12	x	x	n	x	x	x	x	x
Cc1c(CCC(=O)NC2CC2)c(=O)oc2cc(O)ccc12	n	n	86	x	x	x	62	73
CNS(=O)(=O)c1cc(S(=O)(=O)NC)c2cccc3c2c1NC3=O	n	n	21	x	x	x	21	21
CNc1cncc(-c2ccc(CN(C)C)cc2)n1	x	x	116	x	x	x	72	82
COc1ccc(-c2ncc3ccccn23)cc1OC	n	n	n	n	n	n	x	x
C=CCN(C)CC#Cc1ccc(OC)cc1	x	x	n	x	x	x	x	x
Cc1c(O)c(=O)c2ccccc2n1C	n	n	92	n	n	n	73	64
CC1(C(=O)Nc2cccc(OC(F)(F)F)c2)Cc2c(-c3ccc(C(N)=O)cc3)ccnc2O1 (configuration not stated)	x	x	n	x	x	x	x	x

Compound activity deposited in PubChem by several laboratories.
